In ChEMBL document CHEMBL1649420, “Identifying chelators for metalloprotein inhibitors using a fragment-based approach” (J Med Chem, 2011):

Experiments:
Tyrosinase = molecular target: T1, Tyrosinase (Agaricus bisporus, UniProt O42713); assay: Inhibition of mushroom tyrosinase after 10 mins
T1 sequence (O42713 whole entry): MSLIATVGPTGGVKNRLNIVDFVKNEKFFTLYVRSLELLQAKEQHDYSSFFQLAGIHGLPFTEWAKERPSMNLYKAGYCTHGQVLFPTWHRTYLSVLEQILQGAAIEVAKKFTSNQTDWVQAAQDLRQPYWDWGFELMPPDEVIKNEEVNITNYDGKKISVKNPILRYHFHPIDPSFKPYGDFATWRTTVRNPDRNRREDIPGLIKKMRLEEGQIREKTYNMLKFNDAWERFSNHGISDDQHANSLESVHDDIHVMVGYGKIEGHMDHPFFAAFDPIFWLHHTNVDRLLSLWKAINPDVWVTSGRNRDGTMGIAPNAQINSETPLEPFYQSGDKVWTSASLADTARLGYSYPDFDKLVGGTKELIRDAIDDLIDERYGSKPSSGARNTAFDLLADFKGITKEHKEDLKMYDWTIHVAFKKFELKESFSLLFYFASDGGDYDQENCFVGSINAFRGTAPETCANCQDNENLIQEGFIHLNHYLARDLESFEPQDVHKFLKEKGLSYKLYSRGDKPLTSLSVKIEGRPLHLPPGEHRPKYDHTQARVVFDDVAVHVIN

[1] = molecular target: T2, 72 kDa type IV collagenase (Homo sapiens, UniProt P08253); assay: Inhibition of human recombinant MMP2 after 30 mins
In short: (§1)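 Enzyme (1.16 U) preincubated 30 min at 37 °C with fragment in 50 mM HEPES, 10 mM CaCl2, 0.05% Brij-35, pH 7.5. Fluorogenic Mca peptide substrate (4 μM final) then added. Rate of fluorescence increase compared with no-inhibitor control (100%). Single-point 25 μM final for the 8-hydroxyquinoline sublibrary. IC50 fitted to dose-response curves from serial dilutions of DMSO stocks.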
Target sequence in this assay (P08253 whole entry, the tested form may be a part): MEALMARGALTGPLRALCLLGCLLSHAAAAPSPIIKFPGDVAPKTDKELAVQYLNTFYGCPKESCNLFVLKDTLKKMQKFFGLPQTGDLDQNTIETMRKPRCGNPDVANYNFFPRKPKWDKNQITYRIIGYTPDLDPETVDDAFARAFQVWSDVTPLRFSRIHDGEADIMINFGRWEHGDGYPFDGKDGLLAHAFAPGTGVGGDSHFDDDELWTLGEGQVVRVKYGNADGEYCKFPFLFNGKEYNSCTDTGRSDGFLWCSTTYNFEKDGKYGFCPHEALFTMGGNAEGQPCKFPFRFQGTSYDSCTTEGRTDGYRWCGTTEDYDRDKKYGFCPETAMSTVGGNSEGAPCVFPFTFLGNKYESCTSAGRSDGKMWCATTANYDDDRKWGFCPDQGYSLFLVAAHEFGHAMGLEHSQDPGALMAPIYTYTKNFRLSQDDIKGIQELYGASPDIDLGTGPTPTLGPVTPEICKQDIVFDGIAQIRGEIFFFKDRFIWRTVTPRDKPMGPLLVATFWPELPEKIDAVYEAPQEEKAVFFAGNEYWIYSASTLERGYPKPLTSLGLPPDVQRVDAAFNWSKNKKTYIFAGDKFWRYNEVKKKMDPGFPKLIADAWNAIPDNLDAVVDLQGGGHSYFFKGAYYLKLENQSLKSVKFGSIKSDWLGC

[2] = molecular target: T2, 72 kDa type IV collagenase; assay: Inhibition of human recombinant MMP2 at 25 uM after 30 mins; in short: as §1
Target sequence in this assay (P08253 110-660 limits assumed): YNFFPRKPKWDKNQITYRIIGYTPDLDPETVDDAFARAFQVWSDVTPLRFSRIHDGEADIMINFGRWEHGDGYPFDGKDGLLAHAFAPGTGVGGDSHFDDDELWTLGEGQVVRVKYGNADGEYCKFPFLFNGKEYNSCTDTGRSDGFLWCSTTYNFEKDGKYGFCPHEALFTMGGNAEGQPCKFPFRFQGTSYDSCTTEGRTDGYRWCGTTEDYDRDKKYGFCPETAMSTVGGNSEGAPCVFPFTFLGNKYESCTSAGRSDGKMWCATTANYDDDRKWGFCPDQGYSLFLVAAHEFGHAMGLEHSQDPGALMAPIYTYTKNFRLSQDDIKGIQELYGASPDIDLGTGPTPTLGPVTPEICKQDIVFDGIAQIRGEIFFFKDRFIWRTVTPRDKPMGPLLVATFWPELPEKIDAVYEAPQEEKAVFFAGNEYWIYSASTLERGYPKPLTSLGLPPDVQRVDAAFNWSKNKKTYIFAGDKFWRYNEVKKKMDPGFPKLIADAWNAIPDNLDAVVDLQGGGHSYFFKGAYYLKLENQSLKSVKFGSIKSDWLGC

[3] = molecular target: T3, Tyrosinase (Agaricus bisporus) (UniProt O42713); details: at 1 mM
T3 sequence (whole entry): T1 sequence (O42713 whole entry)

[4] = molecular target: T4, Polyunsaturated fatty acid 5-lipoxygenase (Homo sapiens, UniProt P09917); assay: Inhibition of human recombinant 5-lipoxygenase after 10 mins by fluorescence assay
T4 sequence (P09917 whole entry): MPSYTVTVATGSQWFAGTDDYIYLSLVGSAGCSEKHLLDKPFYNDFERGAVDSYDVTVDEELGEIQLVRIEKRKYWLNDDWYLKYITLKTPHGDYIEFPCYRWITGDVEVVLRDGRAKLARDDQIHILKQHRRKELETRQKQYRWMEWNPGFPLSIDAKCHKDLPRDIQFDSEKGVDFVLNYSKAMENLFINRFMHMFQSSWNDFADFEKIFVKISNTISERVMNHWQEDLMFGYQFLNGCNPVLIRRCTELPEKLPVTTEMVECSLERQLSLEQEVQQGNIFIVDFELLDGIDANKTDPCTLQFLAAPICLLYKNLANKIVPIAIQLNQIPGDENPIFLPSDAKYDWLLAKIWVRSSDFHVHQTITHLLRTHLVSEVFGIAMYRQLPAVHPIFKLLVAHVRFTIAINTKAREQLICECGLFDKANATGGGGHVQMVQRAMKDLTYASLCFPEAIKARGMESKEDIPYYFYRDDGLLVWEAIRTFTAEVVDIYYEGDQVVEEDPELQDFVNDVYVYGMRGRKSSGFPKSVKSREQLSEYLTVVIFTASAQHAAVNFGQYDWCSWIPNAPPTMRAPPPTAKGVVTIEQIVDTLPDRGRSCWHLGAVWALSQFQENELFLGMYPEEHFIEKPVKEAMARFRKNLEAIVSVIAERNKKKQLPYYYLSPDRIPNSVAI

[5] = molecular target: Stromelysin-1 (Homo sapiens) (UniProt P08254); details: at 1 mM;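 also: recombinant enzyme, inhibition read after a 30 min incubation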
Chain of Stromelysin-1 (Homo sapiens) (P08254 100-477 limits assumed): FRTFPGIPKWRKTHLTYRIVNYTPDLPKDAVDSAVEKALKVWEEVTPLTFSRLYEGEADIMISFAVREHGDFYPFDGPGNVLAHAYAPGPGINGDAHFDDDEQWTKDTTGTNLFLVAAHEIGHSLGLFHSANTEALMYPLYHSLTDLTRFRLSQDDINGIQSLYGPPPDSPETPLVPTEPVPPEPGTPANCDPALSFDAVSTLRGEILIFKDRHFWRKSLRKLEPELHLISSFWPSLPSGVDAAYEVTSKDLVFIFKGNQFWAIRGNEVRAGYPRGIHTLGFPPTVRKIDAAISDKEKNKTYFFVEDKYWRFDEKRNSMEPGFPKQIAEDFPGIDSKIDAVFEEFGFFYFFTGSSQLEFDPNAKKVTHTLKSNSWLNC

[6] = molecular target: Neutrophil collagenase (Homo sapiens) (UniProt P22894); details: at 1 mM;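 also: recombinant human MMP8 enzyme, percent inhibition read after 30 min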
Chain of Neutrophil collagenase (Homo sapiens) (P22894 101-467 limits assumed): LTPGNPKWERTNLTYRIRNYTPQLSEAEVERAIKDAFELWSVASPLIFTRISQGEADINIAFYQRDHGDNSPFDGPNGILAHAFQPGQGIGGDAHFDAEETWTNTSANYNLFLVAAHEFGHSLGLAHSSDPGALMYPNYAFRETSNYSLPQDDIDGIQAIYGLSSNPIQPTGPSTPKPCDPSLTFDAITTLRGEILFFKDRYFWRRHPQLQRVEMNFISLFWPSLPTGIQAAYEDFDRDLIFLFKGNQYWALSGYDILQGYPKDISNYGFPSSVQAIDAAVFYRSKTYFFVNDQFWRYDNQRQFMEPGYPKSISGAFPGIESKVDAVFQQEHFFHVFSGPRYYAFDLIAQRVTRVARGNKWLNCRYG

[7] = molecular target: T2, 72 kDa type IV collagenase; details: at 1 mM
Target sequence in this assay (P08253 110-660 limits assumed): as the sequence (P08253 110-660 limits assumed) above

[8] = molecular target: T5, Interstitial collagenase (Homo sapiens) (UniProt P03956); details: at 1 mM;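 also: recombinant human enzyme, with inhibition measured after 30 min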
T5 sequence (whole entry): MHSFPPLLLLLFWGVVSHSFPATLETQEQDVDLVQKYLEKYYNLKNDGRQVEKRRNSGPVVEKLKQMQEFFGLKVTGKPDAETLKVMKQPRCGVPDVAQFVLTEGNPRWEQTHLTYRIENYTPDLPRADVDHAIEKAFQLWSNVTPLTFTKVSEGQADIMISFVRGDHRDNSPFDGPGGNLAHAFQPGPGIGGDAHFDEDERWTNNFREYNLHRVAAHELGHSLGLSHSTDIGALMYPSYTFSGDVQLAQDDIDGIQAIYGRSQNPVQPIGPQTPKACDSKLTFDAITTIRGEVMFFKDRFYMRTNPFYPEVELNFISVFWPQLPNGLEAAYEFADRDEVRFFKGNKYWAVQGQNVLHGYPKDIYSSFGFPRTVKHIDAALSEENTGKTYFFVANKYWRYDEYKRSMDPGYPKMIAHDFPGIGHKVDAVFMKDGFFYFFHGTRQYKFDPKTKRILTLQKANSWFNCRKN

[9] = molecular target: T6, Polyunsaturated fatty acid 5-lipoxygenase (Homo sapiens) (UniProt P09917); assay: Inhibition of human recombinant 5-lipoxygenase at 1 mM after 10 mins by fluorescence assay
T6 sequence (whole entry): T4 sequence (P09917 whole entry)

[10] = molecular target: Matrix metalloproteinase-9 (Homo sapiens) (UniProt P14780); details: at 1 mM;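 also: recombinant human MMP9, activity read after 30 min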
Chain of Matrix metalloproteinase-9 (Homo sapiens) (P14780 whole entry): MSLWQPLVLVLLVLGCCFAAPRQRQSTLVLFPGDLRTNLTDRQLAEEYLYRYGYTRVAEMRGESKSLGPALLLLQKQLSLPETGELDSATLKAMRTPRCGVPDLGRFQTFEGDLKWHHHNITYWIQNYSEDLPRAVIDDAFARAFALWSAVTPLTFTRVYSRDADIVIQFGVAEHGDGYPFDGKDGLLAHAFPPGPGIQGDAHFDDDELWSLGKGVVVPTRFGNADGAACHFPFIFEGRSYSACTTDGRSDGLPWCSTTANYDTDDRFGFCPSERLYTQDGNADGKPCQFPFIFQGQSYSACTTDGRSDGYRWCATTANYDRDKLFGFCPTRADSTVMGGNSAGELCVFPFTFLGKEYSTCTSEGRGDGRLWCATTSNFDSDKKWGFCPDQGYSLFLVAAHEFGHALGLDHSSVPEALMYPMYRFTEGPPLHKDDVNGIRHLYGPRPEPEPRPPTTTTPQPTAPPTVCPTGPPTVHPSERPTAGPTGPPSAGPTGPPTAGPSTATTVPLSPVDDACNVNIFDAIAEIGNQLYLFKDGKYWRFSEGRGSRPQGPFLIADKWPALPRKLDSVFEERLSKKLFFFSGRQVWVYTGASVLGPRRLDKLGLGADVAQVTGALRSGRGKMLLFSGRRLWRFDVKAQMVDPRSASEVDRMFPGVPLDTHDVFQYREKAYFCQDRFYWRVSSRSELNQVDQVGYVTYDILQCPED

[11] = molecular target: T7, Nitric oxide synthase, inducible (Mus musculus) (UniProt P29477); details: at 1 mM;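 also: recombinant enzyme, activity read out colorimetrically after 40 min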
T7 sequence (whole entry): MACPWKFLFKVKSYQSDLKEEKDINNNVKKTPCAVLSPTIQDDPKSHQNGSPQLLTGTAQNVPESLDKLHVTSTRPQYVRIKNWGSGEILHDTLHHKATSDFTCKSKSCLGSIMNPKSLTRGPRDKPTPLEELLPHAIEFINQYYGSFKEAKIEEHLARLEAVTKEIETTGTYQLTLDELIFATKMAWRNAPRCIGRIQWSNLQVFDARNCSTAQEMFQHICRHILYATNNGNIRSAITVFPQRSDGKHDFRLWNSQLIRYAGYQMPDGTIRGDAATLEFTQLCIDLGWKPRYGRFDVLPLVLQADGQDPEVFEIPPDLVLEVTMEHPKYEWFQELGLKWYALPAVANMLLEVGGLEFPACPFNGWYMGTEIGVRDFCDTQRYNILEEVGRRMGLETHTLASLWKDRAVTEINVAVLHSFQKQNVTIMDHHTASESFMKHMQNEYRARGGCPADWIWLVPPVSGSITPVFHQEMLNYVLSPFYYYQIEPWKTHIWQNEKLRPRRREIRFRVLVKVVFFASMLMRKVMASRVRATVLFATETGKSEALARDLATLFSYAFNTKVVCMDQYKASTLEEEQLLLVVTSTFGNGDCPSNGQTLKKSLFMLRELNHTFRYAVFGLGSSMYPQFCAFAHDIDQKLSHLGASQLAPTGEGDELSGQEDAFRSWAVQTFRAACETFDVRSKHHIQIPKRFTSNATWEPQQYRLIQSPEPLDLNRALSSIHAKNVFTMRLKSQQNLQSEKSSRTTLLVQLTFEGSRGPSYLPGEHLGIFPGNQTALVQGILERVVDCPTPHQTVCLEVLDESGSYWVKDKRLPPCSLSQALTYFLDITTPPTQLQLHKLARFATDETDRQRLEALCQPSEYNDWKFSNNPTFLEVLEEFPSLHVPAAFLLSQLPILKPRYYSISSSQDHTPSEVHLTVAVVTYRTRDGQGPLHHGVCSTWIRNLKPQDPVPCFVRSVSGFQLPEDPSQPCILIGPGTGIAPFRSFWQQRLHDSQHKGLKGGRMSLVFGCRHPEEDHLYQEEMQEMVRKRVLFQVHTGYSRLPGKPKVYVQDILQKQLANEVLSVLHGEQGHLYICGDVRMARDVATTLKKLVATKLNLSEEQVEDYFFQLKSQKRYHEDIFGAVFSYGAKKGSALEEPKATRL

[12] = molecular target: T8, Lethal factor (Bacillus anthracis) (UniProt P15917); details: at 1 mM
T8 sequence (whole entry): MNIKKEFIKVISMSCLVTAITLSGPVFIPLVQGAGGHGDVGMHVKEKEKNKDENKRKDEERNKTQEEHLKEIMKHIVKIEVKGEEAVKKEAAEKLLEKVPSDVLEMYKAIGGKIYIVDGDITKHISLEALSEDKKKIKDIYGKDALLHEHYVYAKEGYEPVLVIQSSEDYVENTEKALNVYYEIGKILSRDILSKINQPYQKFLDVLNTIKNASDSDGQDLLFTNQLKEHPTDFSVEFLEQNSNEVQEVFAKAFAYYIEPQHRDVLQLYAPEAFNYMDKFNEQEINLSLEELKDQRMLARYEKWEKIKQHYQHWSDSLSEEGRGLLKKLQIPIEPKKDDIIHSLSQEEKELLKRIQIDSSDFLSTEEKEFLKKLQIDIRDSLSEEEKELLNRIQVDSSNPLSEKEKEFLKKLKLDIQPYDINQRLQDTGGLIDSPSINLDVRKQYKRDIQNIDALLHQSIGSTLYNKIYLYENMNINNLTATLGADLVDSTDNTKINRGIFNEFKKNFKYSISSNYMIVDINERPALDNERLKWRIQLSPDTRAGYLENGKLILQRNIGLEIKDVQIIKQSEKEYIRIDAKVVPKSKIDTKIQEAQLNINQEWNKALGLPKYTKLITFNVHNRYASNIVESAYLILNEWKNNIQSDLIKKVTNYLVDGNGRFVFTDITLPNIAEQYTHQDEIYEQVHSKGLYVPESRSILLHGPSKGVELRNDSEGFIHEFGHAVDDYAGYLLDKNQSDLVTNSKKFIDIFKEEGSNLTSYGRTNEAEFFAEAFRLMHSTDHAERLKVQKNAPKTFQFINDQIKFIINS

Lethal factor = molecular target: T9, Lethal factor (Bacillus anthracis, UniProt P15917); assay: Inhibition of recombinant anthrax lethal factor after 30 mins by fluorescence assay
T9 sequence (P15917 whole entry): T8 sequence (whole entry)

Row | SMILES | IC50 [1] [µM] | inhibition [2] [%] | inhibition [5] [%] | inhibition [6] [%] | inhibition [7] [%] | inhibition [8] [%] | inhibition [9] [%] | inhibition [10] [%] | further results
1 | O=C(O)c1cccc(=O)[nH]1 | – | – | – | – | – | – | – | – | IC50 (Tyrosinase): 159 µM
2 | O=S(=O)(Nc1ccc(O)c2ncccc12)c1ccccc1 | 8.8 | > 65 | – | – | – | – | – | – | –
3 | O=S(=O)(Nc1ccc2cccnc2c1O)c1ccccc1 | 5.6 | > 65 | – | – | – | – | – | – | –
4 | O=C(O)c1cc(O)ccc1O [GENTISIC ACID] | – | – | -3 | 1 | 0 | 13 | 86 | 40 | inhibition [3]: 96%; IC50 [4]: 75 µM; inhibition [11]: 24%
5 | O=S(=O)(Nc1ccc2cccnc2c1O)c1cccs1 | 4.3 | > 65 | – | – | – | – | – | – | –
6 | Cc1occc(=S)c1O | – | – | 98 | 101 | 100 | 98 | 91 | 100 | inhibition [3]: 102%; IC50 [4]: 11 µM; IC50 (Tyrosinase): 3.8 µM; inhibition [12]: 96%
7 | Oc1cccc2cccnc12 [OXYQUINOLINE] | 130 | – | 83 | 92 | 94 | 77 | 61 | 78 | inhibition [12]: 56%; inhibition [11]: 8%
8 | O=S(=O)(Nc1ccc2cccnc2c1O)c1ccc(F)cc1 | 3 | > 65 | – | – | – | – | – | – | –
9 | Nc1cccc(C(=O)O)c1O | 389 | – | 72 | 67 | 70 | 69 | 72 | 59 | inhibition [12]: 90%; inhibition [11]: 18%
10 | O=S(=O)(Nc1ccc2cccnc2c1O)c1ccc(-c2ccccc2)cc1 | 3.9 | > 65 | – | – | – | – | – | – | –
11 | O=S(=O)(Nc1ccc(O)c2ncccc12)c1ccc(F)cc1 | 7.2 | > 65 | – | – | – | – | – | – | –
12 | Oc1coccc1=S | 76 | – | 98 | 102 | 100 | 99 | 94 | 100 | inhibition [3]: 97%; inhibition [12]: 101%; IC50 (Lethal factor): 204 µM
13 | O=S(=O)(Nc1ccc(O)c2ncccc12)c1cccs1 | 8.4 | > 65 | – | – | – | – | – | – | –
14 | O=S(=O)(Nc1ccc(O)c2ncccc12)c1ccc(-c2ccccc2)cc1 | 10.8 | > 65 | – | – | – | – | – | – | –
